A selection: hits, their analogues and other compounds. The true share with any hit is near 1.5%.
Hsp70 activator: switches on Hsp70 transcription. HeLa Hsp70 promoter luciferase reporter, luminescence; scaled: vehicle 0, proteasome-inhibitor control 100%. activation, % at 10 µM. 200,000 tested, 0.04% active;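 active = activation above the mean across all tested compounds plus 3 SD, cutoff set per campaign, cut at about 5.5% in these data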;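 note: 100% = MG132 at 30 µM as the positive control and 0% = DMSO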
RBBP9 inh: human RBBP9 hydrolase inhibition; 220,000 tested, 0.2% active; O75884; recombinant RBBP9, FP-Rh probe fluorescence polarization; inhibition, % at 7.94 µM; AID 1515;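 active = inhibition above the campaign mean of all tested compounds plus 3 SD, cut at about 14% in these data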;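 note: plate controls were DMSO wells with RBBP9 for no effect and wells lacking RBBP9 protein for full effect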
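Measured by: FP readout at 525/598 nm; material: recombinant human RBBP9; also added: Serine-hydrolase probe FP-Rh, 375 nM pre-mixing; medium: Tris buffer pH 8.0, NaCl, Pluronic; replication: one well per compound; doses: one concentration, 7.94 µM nominal, 0.794% DMSO; timing: preincubation 30 min plus labeling 45 min at 25 °C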
p97 ATPase inh: blocks human p97 ATPase activity | P55072 | 220,000 tested, 0.42% active | inhibition, % at 8 µM | recombinant p97 ATPase, Kinase-Glo ATP luminescence, 3 h | AID 1481; in the data active = inhibition above about 15%;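 note: 0% = DMSO vehicle and 100% = wells lacking enzyme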
PKD1 inh: PKD1 (human) kinase inhibition; Q15139; PKD1 kinase fluorescence polarization assay; inhibition, % (test concentration not listed); 200,000 tested, 0.056% active; AID 797; in the data active = inhibition above about 50%
PP5 primary: PP5 (human) phosphatase inhibition | P53041 | purified PP5c, OMFP substrate fluorescence | inhibition, % at 6.7 µM | 320,000 tested, 0.18% active;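 active = inhibition above the campaign's mean inhibition across all tested compounds plus 3 SD, cut at about 9.5% in these data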;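 note: 0% = DMSO only and 100% = 100 µM cantharidin control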
Target sequence (P53041 whole entry, looked up): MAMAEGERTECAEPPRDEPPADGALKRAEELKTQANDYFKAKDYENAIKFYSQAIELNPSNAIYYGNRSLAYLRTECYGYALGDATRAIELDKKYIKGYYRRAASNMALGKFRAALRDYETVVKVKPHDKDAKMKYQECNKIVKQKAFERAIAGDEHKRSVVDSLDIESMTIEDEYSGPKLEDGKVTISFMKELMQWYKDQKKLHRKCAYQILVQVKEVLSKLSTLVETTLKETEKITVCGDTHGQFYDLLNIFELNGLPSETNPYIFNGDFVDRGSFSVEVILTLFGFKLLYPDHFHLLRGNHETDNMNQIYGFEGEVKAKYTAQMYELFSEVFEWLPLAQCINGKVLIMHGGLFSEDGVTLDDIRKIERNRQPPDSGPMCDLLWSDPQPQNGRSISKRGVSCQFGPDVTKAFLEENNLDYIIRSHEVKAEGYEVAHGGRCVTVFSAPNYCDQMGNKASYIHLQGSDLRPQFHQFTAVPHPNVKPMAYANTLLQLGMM
PP1 inh: PP1-alpha (human) inhibition in PP5 counter-screen; inhibition, % at 6.7 µM; 320,000 tested, 0.9% active; purified PP1alpha, OMFP fluorescence; AID 2235;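 active = inhibition above the mean inhibition of all tested compounds plus 3 SD, computed separately for each screening campaign, cut at about 15% in these data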
The depositor's hits bear a star.

Cc1cccc(/C=N/NC(=O)c2ccc(NC(=O)c3ccc(Cl)cc3)cc2)n1 was read as PP5 primary 2.5 and PP1 inh 15.4*.
Screening O=C(Nc1cccc(NC(=O)c2ccco2)c1)c1ccc2c(c1)OCO2 returned Hsp70 activator -0.1, RBBP9 inh -0.1, p97 ATPase inh -0.5, PKD1 inh -8.7, PP5 primary -0.4 and PP1 inh -1.0.
Screening CCN(CC(=O)Nc1ccc2c(c1)OCCO2)S(=O)(=O)c1ccc(C)cc1 returned Hsp70 activator -0.1, RBBP9 inh 1.6, p97 ATPase inh 1.3, PKD1 inh 2.0, PP5 primary 1.7 and PP1 inh -1.0.
`CC(=O)N1CCN(c2ccccc2NC(=O)c2cc(Br)ccc2Cl)CC1` gave Hsp70 activator -0.4, RBBP9 inh -3.4, p97 ATPase inh -5.1, PKD1 inh 0.3, PP5 primary 0.1 and PP1 inh 3.1.
`COc1ccc(CCNC(=O)COc2ccccc2[N+](=O)[O-])cc1OC` gave RBBP9 inh -6.9, p97 ATPase inh 6.7, PP5 primary 1.0 and PP1 inh -4.3.
Screening O=C(O)c1[nH]c2ccccc2c1C(c1cc(Cl)cc([N+](=O)[O-])c1O)c1c(C(=O)O)[nH]c2ccccc12 returned PP5 primary 1.3 and PP1 inh 15.4*.
`O=C(CSc1nccc(=O)[nH]1)NCc1ccc2c(c1)OCO2` gave PP5 primary 1.5 and PP1 inh 15.5*.
Screening Cc1ccccc1OCc1nnc(SCC(=O)Nc2ccc3nc(SCC(=O)Nc4ccccc4)sc3c2)n1C returned Hsp70 activator -0.1, RBBP9 inh -2.9, p97 ATPase inh 5.1, PKD1 inh -2.1, PP5 primary 0.2 and PP1 inh 16.8*.
For CCCNC(=O)c1ccccc1NC(=O)c1ccc2c(c1)NC(=O)C(C)S2 (stereo unspecified) the results were PP5 primary 3.5 and PP1 inh 0.1.
For COc1ccc(NC(=O)Nc2nnc(CC(=O)NCc3ccccc3)s2)cc1 the results were Hsp70 activator -0.3, RBBP9 inh -9.0, p97 ATPase inh -1.7, PKD1 inh -1.6, PP5 primary 4.8 and PP1 inh 16.1*.
COc1cccc2sc(Nc3nc(-c4ccccn4)cs3)nc12 was read as Hsp70 activator 4.7, RBBP9 inh -2.9, p97 ATPase inh 5.0, PKD1 inh -4.9, PP5 primary 0.8 and PP1 inh 17.1*.
Screening CCN1CCN(c2nc(S(=O)(=O)c3ccc(C)cc3)c(Cl)s2)CC1 returned Hsp70 activator -0.2, RBBP9 inh 1.5, p97 ATPase inh -1.5, PKD1 inh 2.3, PP5 primary 1.7 and PP1 inh 0.7.
For CSc1cccc(NC(=O)C2CCCN(S(=O)(=O)c3cnc[nH]3)C2)c1 (stereo unspecified) the results were Hsp70 activator 0.3, RBBP9 inh 4.6, p97 ATPase inh 17.0* and PKD1 inh -7.3.
O=C(COc1ccccc1)N1CCN(c2ccccc2)CC1 was read as Hsp70 activator -0.2, RBBP9 inh -4.2, p97 ATPase inh 7.0, PKD1 inh 2.7, PP5 primary 0.0 and PP1 inh -3.8.
`OCc1ncccc1O` gave RBBP9 inh 6.7, p97 ATPase inh 8.5, PP5 primary 0.9 and PP1 inh -2.6.
For O=C(COC(=O)c1ccccc1Cc1ccccc1)Nc1ccc(SC(F)F)cc1 the results were Hsp70 activator 0.1, RBBP9 inh -36.7, p97 ATPase inh -8.6, PKD1 inh 6.6, PP5 primary 5.5 and PP1 inh 16.1*.
`Cc1cc(C(=O)O)ccc1-n1c(C)cc(C=C2C(=O)c3ccccc3C2=O)c1C` gave Hsp70 activator 0.1, RBBP9 inh -0.4, p97 ATPase inh 2.9, PKD1 inh 1.8, PP5 primary 4.9 and PP1 inh 0.1.
For CCC(=O)Nc1cccc(-c2cnc3ccccc3n2)c1 the results were Hsp70 activator -0.1, RBBP9 inh 4.8, p97 ATPase inh -4.6, PKD1 inh -6.5, PP5 primary 1.9 and PP1 inh -1.7.
For O=c1c2c([N+](=O)[O-])cc([N+](=O)[O-])cc2sn1-c1ccc(Br)cc1 the results were Hsp70 activator -0.1, RBBP9 inh 16.7*, p97 ATPase inh 2.1, PKD1 inh -3.9, PP5 primary 1.4 and PP1 inh 10.1.
`O=C(Cc1ccccc1)Nc1ccc(N2CCOCC2)cc1` gave Hsp70 activator -0.4, RBBP9 inh 0.8, p97 ATPase inh 2.4, PKD1 inh 2.1, PP5 primary 4.2 and PP1 inh -4.5.
Screening Cc1c(OCC(=O)N[C@@H](Cc2ccccc2)C(=O)O)ccc2c1oc(=O)c1ccccc12 returned PP5 primary 2.6 and PP1 inh 15.2*.
Cc1ccc2[nH]c3nc(N/N=C/c4cccc(O)c4)nnc3c2c1 was read as PP5 primary 3.3 and PP1 inh 16.5*.
Screening O=c1c2ccccc2nc(/C=C/c2cccnc2)n1CCc1ccccc1 returned RBBP9 inh 2.7, p97 ATPase inh -6.3, PP5 primary 5.1 and PP1 inh 15.7*.
`Oc1c(CN2CCOCC2)cc(COCc2ccccc2)c2cccnc12` gave Hsp70 activator 0.0, RBBP9 inh 0.9, p97 ATPase inh 0.8, PKD1 inh -2.7, PP5 primary 0.6 and PP1 inh 15.5*.
Screening Nc1cccc2c1C(=O)N(C(=O)/C=C/c1cccc(F)c1)C2=O returned Hsp70 activator -0.1, RBBP9 inh -3.6, p97 ATPase inh 2.2, PKD1 inh 6.1, PP5 primary -0.9 and PP1 inh -3.8.
`CC(C)CN1C(=O)C(=O)N(CC(=O)N(C)CC(=O)Nc2ccc(Cl)c(C(F)(F)F)c2)C1=O` gave PP5 primary 3.8 and PP1 inh 0.8.
CC(=O)Nc1ccc(S(=O)(=O)NCc2ccc3c(c2)cc(C)n3C)cc1 was read as Hsp70 activator -0.1, RBBP9 inh -6.3, p97 ATPase inh 17.4*, PKD1 inh -2.9, PP5 primary 2.9 and PP1 inh 7.4.
`CCOc1ccccc1N1Cc2cc(C)c(C)cc2C1` gave Hsp70 activator -0.1, RBBP9 inh -4.9, p97 ATPase inh 9.8, PKD1 inh -6.0, PP5 primary 2.9 and PP1 inh 15.3*.
O=C(COC(=O)C1CC(=O)N(Cc2ccccc2)C1)Nc1ccc(Cl)cc1F (stereo unspecified) was read as Hsp70 activator 0.2, RBBP9 inh -10.1, p97 ATPase inh -1.1, PKD1 inh -4.7, PP5 primary -3.0 and PP1 inh -5.5.

Screening results from PubChem BioAssay.
